Results from article PMC4109633 (Drug Design, Development and Therapy, 2014).
Marks after values point to notes of the source that are not given here.

Assays:
G-quadruplex DNA = conditions: cited from earlier work
[1] = system: Salmonella typhimurium TA1535; assay: Cytotoxicity in liquid medium; assay type: cell-based; conditions: mean ± SEM
Method in brief: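 TA1535 was grown in broth microdilution with test compound at 25, 50 or 100 µM. Viability was expressed as % of untreated control (mean ± SEM), triplicate.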

[2] = system: Salmonella typhimurium TA1535; assay: Ames Salmonella/microsomal mutagenicity assay; assay type: cell-based; conditions: presence of S9 mix, spontaneous 67.0±6.1
[3] = system: Salmonella typhimurium TA1535; assay: Antimutagenicity assay against sodium azide; assay type: cell-based; conditions: for NaN3 mutagenicity (revertant colonies/plate; mean ± SEM): NaN3 2 μg/plate, spontaneous 29.3±5.3; for Mutant frequency (sodium azide): mutant colonies/viable colonies
Method in brief: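 TA1535 was exposed to test compound at 10 or 20 µM with NaN₃ (2 µg/plate) in two schemes. In pre-exposure, compound and bacteria were shaken 30 min at 37°C before mutagen was added. In co-exposure, bacteria, mutagen and compound were incubated together 30 min at 37°C. Cells were then plated on minimal glucose agar, and revertants counted at 48 h, in triplicate. Mutant frequency = mutant colonies/viable colonies.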

[4] = system: Salmonella typhimurium TA1535; assay: Antimutagenicity assay against benzo[a]pyrene with S9 mix; assay type: cell-based; conditions: for B[a]P mutagenicity (revertant colonies/plate; mean ± SEM): B[a]P 20 μM + S9 mix, spontaneous 105.0±13.1; for Mutant frequency (benzo[a]pyrene): mutant colonies/viable colonies

| SMILES | Viability at fluoroarylbichalcophene concentrations (% of control) ([1]; 25 μM) | Viability at fluoroarylbichalcophene concentrations (% of control) ([1]; 50 μM) | Viability at fluoroarylbichalcophene concentrations (% of control) ([1]; 100 μM) | Fluoroarylbichalcophene mutagenicity (revertant colonies/plate; mean ± SEM) ([2]; 10 μM) [revertant colonies/plate] | Fluoroarylbichalcophene mutagenicity (revertant colonies/plate; mean ± SEM) ([2]; 20 μM) [revertant colonies/plate] | NaN3 mutagenicity (revertant colonies/plate; mean ± SEM) ([3]; co-exposure, 10 μM) [revertant colonies/plate] | Mutant frequency (sodium azide) ([3]; co-exposure, 10 μM) | NaN3 mutagenicity (revertant colonies/plate; mean ± SEM) ([3]; co-exposure, 20 μM) [revertant colonies/plate] | Mutant frequency (sodium azide) ([3]; co-exposure, 20 μM) | NaN3 mutagenicity (revertant colonies/plate; mean ± SEM) ([3]; pre-exposure, 10 μM) [revertant colonies/plate] | Mutant frequency (sodium azide) ([3]; pre-exposure, 10 μM) | NaN3 mutagenicity (revertant colonies/plate; mean ± SEM) ([3]; pre-exposure, 20 μM) [revertant colonies/plate] | B[a]P mutagenicity (revertant colonies/plate; mean ± SEM) ([4]; co-exposure, 10 μM) [revertant colonies/plate] | Mutant frequency (benzo[a]pyrene) ([4]; co-exposure, 10 μM) | B[a]P mutagenicity (revertant colonies/plate; mean ± SEM) ([4]; co-exposure, 20 μM) [revertant colonies/plate] | Mutant frequency (benzo[a]pyrene) ([4]; co-exposure, 20 μM) | B[a]P mutagenicity (revertant colonies/plate; mean ± SEM) ([4]; pre-exposure, 10 μM) [revertant colonies/plate] | Mutant frequency (benzo[a]pyrene) ([4]; pre-exposure, 10 μM) | B[a]P mutagenicity (revertant colonies/plate; mean ± SEM) ([4]; pre-exposure, 20 μM) [revertant colonies/plate] | Mutant frequency (benzo[a]pyrene) ([4]; pre-exposure, 20 μM) | other results |
| --- | --- | --- | --- | --- | --- | --- | --- | --- | --- | --- | --- | --- | --- | --- | --- | --- | --- | --- | --- | --- | --- |
| N=C(N)c1ccc(-c2ccc(-c3ccc(C(=N)N)o3)o2)cc1 [Compound I, 5′-(4-amidinophenyl)-2,2′-bifuran-5-carboxamidine] | – | – | – | – | – | – | – | – | – | – | – | – | – | – | – | – | – | – | – | – | Recognition of G-quadruplex DNA (G-quadruplex DNA): recognize G-quadruplex DNA |
| N#Cc1ccc(-c2ccc(-c3cccs3)o2)c(F)c1 [Compound 4c, 3-Fluoro-4-(5-(thiophen-2-yl)furan-2-yl)benzonitrile] | 104.7±11.6 % of control | 61.0±7.0 ^a % of control | 2.7±0.4 ^a % of control | 65.3±5.4 | 68.7±5.5 | 44.7±6.0 | 0.81 | 40.0±5.0 | 0.78 | 51.0±6.6 | 0.93 | 53.7±9.3 | 279.3±19.5 | 4.43 | 269.3±9.0 | 4.41 | 177.0±11.3 | 2.81 | 153.7±7.0 | 2.52 | Antimutagenic potential against B[a]P ([4]; co-exposure, low concentration investigated): no significant activity |
| N#Cc1ccc(-c2ccc(-c3ccco3)o2)cc1F [Compound 4b, 4-(2,2′-Bifuran-5-yl)-2-fluorobenzonitrile] | 88.3±7.4 % of control | 64.7±6.6 ^a % of control | 29.0±3.1 ^a % of control | 64.3±4.0 | 71.3±4.0 | 35.3±2.8 | 0.65 | 32.7±5.5 | 0.64 | 69.7±8.0 | 1.28 | 48.3±5.0 | 193.0±15.7 | 3.00 | 154.7±16.5 | 2.41 | 239.3±10.5 | 3.72 | 238.0±7.6 | 3.70 | Mutant frequency (sodium azide) ([3]; pre-exposure, 20 μM): 0.95 |
